ChEMBL document CHEMBL1157562, “Piperazinyl glutamate pyridines as potent orally bioavailable P2Y12 antagonists for inhibition of platelet aggregation” (J Med Chem, 2010)
pIC50, pKi: −log10 of the molar value.

Tests used:
[1] = system: Platelet; test: Relative potency, ratio of IC50 for drug to IC50 for AZD-6140 for platelet aggregation in human platelet rich plasma; format: functional
[2] = target: P2Y purinoceptor 12 (Homo sapiens, UniProt Q9H244); test: Displacement of [33P]ADP from human recombinant P2Y12 receptor expressed in CHO cells; format: cell-based
Outline: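 Washed membranes from CHO cells expressing synthetic human P2Y12, incubated 1 h at room temperature with 0.2 nM 33P-MeSADP in 50 mM Tris/100 mM NaCl/1 mM EDTA. Compound was tested as a 7-point 3-fold series in triplicate. Nonspecific binding was defined with 300 nM 2-MeSADP, followed by filtration.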

[3] = Antiplatelet aggregation activity against adenosine diphosphate-induced human platelet rich plasma assessed as inhibition of platelet aggregation by turbidimetric method; format: functional; conditions: Homo sapiens, Platelet, Plasma
Outline: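 Human PRP, prepared by two-step centrifugation and adjusted to 330 000 platelets/μL with PPP. Compound was preincubated 5 min at 37 °C in 0.5% DMSO, then 20 μM ADP was added. OD626 was read kinetically for 15 min at 37 °C with mixing between reads.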

P2Y purinoceptor 12, sequence (Q9H244 whole entry): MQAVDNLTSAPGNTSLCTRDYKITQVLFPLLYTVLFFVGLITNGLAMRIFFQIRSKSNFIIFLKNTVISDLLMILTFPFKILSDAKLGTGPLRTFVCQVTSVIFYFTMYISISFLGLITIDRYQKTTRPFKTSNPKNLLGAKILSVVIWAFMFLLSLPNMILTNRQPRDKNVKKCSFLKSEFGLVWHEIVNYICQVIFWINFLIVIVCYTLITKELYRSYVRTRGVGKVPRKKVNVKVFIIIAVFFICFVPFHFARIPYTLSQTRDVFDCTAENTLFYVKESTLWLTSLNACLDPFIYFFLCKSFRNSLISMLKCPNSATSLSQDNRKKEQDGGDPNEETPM

Compound	Ratio IC50 [1]	pKi [2]	pIC50 [3]
CCCCOC(=O)N1CCN(C(=O)[C@H](CCC(=O)O)NC(=O)c2cc(OCC3CCN(C)CC3)cc(-c3ccccc3)n2)CC1	0.38	8.60	6.62
CCCCCOC(=O)N1CCN(C(=O)[C@H](CCC(=O)O)NC(=O)c2cc(C(=O)NCCOC)cc(-c3ccccc3)n2)CC1	18	8.10	5.10
CCCCOC(=O)N1CCN(C(=O)[C@H](CCC(=O)O)NC(=O)c2cc(OC3CCCNC3)cc(-c3ccccc3)n2)CC1 (some centres undefined)	1.8	8.16	5.41
CCCCCOC(=O)N1CCN(C(=O)[C@H](CCC(=O)O)NC(=O)c2cc(OC(=O)N3CC[C@H](OC)C3)cc(-c3ccccc3)n2)CC1	1	8.31	6.16
CCCCCOC(=O)N1CCN(C(=O)[C@H](CCC(=O)O)NC(=O)c2cc(N3CCC(COCCC)CC3)cc(-c3ccccc3)n2)CC1	12	7.66	5.05
CCCCCOC(=O)N1CCN(C(=O)[C@H](CCC(=O)O)NC(=O)c2cc(C(=O)NC)cc(-c3ccccc3)n2)CC1	9.7	8.00	5.17
CCCCOC(=O)N1CCN(C(=O)[C@H](CCC(=O)O)NC(=O)c2cc(NCCOC)cc(-c3ccccc3)n2)CC1	2.4	8.62	5.49
CCCCCCOC(=O)N1CCN(C(=O)[C@H](CCC(=O)O)NC(=O)c2cc(NCCOC)cc(-c3ccccc3)n2)CC1	9.6	7.96	5.14
CCCCCOC(=O)N1CCN(C(=O)[C@H](CCC(=O)O)NC(=O)c2cc(OCCO)cc(-c3ccccc3)n2)CC1	10	7.51	4.92
CCCCCOC(=O)N1CCN(C(=O)[C@H](CCC(=O)O)NC(=O)c2cc(OC(=O)N(C)C)cc(-c3ccccc3)n2)CC1	1.7	8.26	5.54
CCCCCOC(=O)N1CCN(C(=O)[C@H](CCC(=O)O)NC(=O)c2cc(CCCCOC)cc(-c3ccccc3)n2)CC1	4.5	8.08	5.38
CCCCOC(=O)N1CCN(C(=O)[C@H](CCC(=O)O)NC(=O)c2cc(OC3CCN(S(=O)(=O)CC)CC3)cc(-c3ccccc3)n2)CC1	3.1	8.12	5.48
CCCCOC(=O)N1CCN(C(=O)[C@H](CCC(=O)O)NC(=O)c2cc(OCC3CCOCC3)cc(-c3ccccc3)n2)CC1	3.6	7.96	5.64
CCCCOC(=O)N1CCN(C(=O)[C@H](CCC(=O)O)NC(=O)c2cc(OCC3CCN(C(C)=O)CC3)cc(-c3ccccc3)n2)CC1	1.4	8.41	5.68
CCCCOC(=O)N1CCN(C(=O)[C@H](CCC(=O)O)NC(=O)c2cc(OC3CCN(C(=O)OCC)CC3)cc(-c3ccccc3)n2)CC1	5.9	7.70	5.43
CCCCOC(=O)N1CCN(C(=O)[C@H](CCC(=O)O)NC(=O)c2cc(OC3CCN(C(C)=O)CC3)cc(-c3ccccc3)n2)CC1	1.1	8.55	5.92
CCCCCOC(=O)N1CCN(C(=O)[C@H](CCC(=O)O)NC(=O)c2cc(C(N)=O)cc(-c3ccccc3)n2)CC1	9	8.12	5.05
CCCCCOC(=O)N1CCN(C(=O)[C@H](CCC(=O)O)NC(=O)c2cc(NC(=O)OCC)cc(-c3ccccc3)n2)CC1	15	7.96	5.03
CCCCCOC(=O)N1CCN(C(=O)[C@H](CCC(=O)O)NC(=O)c2cc(OCC3CCN(C(=O)C(F)(F)F)CC3)cc(-c3ccccc3)n2)CC1	4.8	8.35	5.46
CCCCOC(=O)N1CCN(C(=O)[C@H](CCC(=O)O)NC(=O)c2cc(OCCC3CCCNC3)cc(-c3ccccc3)n2)CC1 (some centres undefined)	0.67	8.60	6.00
CCCCCOC(=O)N1CCN(C(=O)[C@H](CCC(=O)O)NC(=O)c2cc(C(=O)N(C)CCCN(C)C)cc(-c3ccccc3)n2)CC1	0.96	8.07	6.38
CCCCCOC(=O)N1CCN(C(=O)[C@H](CCC(=O)O)NC(=O)c2cc(C(=O)N(C)C)cc(-c3ccccc3)n2)CC1	1	8.62	5.96
CCCCOC(=O)N1CCN(C(=O)[C@H](CCC(=O)O)NC(=O)c2cc(OC(=O)N(C)C3CCOC3)cc(-c3ccccc3)n2)CC1 (some centres undefined)	0.63	8.74	6.28
CCCCOC(=O)N1CCN(C(=O)[C@H](CCC(=O)O)NC(=O)c2cc(OCC3CCCNC3)cc(-c3ccccc3)n2)CC1 (some centres undefined)	0.57	8.43	5.92

Compound	Ratio IC50 [1]	pKi [2]	pIC50 [3]
CCCCOC(=O)N1CCN(C(=O)[C@H](CCC(=O)O)NC(=O)c2cc(OCCCO)cc(-c3ccccc3)n2)CC1	5.1	8.16	5.54
CCCCOC(=O)N1CCN(C(=O)[C@H](CCC(=O)O)NC(=O)c2cc(N3CCC(N4CCCC4)CC3)cc(-c3ccccc3)n2)CC1	1.7	7.19	6.25
CCOC(=O)N1CCN(C(=O)[C@H](CCC(=O)O)NC(=O)c2cc(OCc3ccccc3)cc(-c3ccccc3)n2)CC1	42	7.55	4.51
CCCCCOC(=O)N1CCN(C(=O)[C@H](CCC(=O)O)NC(=O)c2cc(C(=O)N3CCN(C(C)=O)CC3)cc(-c3ccccc3)n2)CC1	0.48	8.77	6.49
CCCCCOC(=O)N1CCN(C(=O)[C@H](CCC(=O)O)NC(=O)c2cc(N3CCCCC3)cc(-c3ccccc3)n2)CC1	18	8.26	4.80
CCCCOC(=O)N1CCN(C(=O)[C@H](CCC(=O)O)NC(=O)c2cc(OCCC3CCNCC3)cc(-c3ccccc3)n2)CC1	0.45	8.52	6.34
CCCCCOC(=O)N1CCN(C(=O)[C@H](CCC(=O)O)NC(=O)c2cc(OC3CCN(C(=O)C(F)(F)F)CC3)cc(-c3ccccc3)n2)CC1	4.4	7.72	5.33
CCCCCOC(=O)N1CCN(C(=O)[C@H](CCC(=O)O)NC(=O)c2cc(OCC3CCN(S(=O)(=O)CC)CC3)cc(-c3ccccc3)n2)CC1	1.9	8.13	5.55
CCCCCOC(=O)N1CCN(C(=O)[C@H](CCC(=O)O)NC(=O)c2cc(OCC3CCN(C(=O)OCC)CC3)cc(-c3ccccc3)n2)CC1	5.1	8.89	5.13
CCCCOC(=O)N1CCN(C(=O)[C@H](CCC(=O)O)NC(=O)c2cc(N3CCC(N)CC3)cc(-c3ccccc3)n2)CC1	1.2	8.46	6.04
CCCCCOC(=O)N1CCN(C(=O)[C@H](CCC(=O)O)NC(=O)c2cc(NC(=O)N3CCC(COC)CC3)cc(-c3ccccc3)n2)CC1	5.2	7.37	5.35
CCCCOC(=O)N1CCN(C(=O)[C@H](CCC(=O)O)NC(=O)c2cc(OCC3CCN(C(=O)C(F)(F)F)CC3)cc(-c3ccccc3)n2)CC1	2.8	8.00	5.52
CCCCCOC(=O)N1CCN(C(=O)[C@H](CCC(=O)O)NC(=O)c2cc(OCC3CCN(C(C)=O)CC3)cc(-c3ccccc3)n2)CC1	1.8	8.89	5.89
CCCCOC(=O)N1CCN(C(=O)[C@H](CCC(=O)O)NC(=O)c2cc(OCC3CCN(C(=O)COC)CC3)cc(-c3ccccc3)n2)CC1	1.4	8.59	5.82
CCCCCCOC(=O)N1CCN(C(=O)[C@H](CCC(=O)O)NC(=O)c2cc(OCCOC)cc(-c3ccccc3)n2)CC1	7.1	7.85	5.08
CCCCOC(=O)N1CCN(C(=O)[C@H](CCC(=O)O)NC(=O)c2cc(OCCO)cc(-c3ccccc3)n2)CC1	5.1	7.70	5.10
CCCCOC(=O)N1CCN(C(=O)[C@H](CCC(=O)O)NC(=O)c2cc(OC3CCN(C(=O)C(F)(F)F)CC3)cc(-c3ccccc3)n2)CC1	3.4	7.92	5.68
CCCCOC(=O)N1CCN(C(=O)[C@H](CCC(=O)O)NC(=O)c2cc(OC(=O)N3CCOCC3)cc(-c3ccccc3)n2)CC1	0.75	8.77	6.12
CCCCCOC(=O)N1CCN(C(=O)[C@H](CCC(=O)O)NC(=O)c2cc(N3CCC(N4CCOCC4)CC3)cc(-c3ccccc3)n2)CC1	0.95	8.00	5.70
CCOC(=O)N1CCN(C(=O)[C@H](CCC(=O)O)NC(=O)c2cc(OCCCCO)cc(-c3ccccc3)n2)CC1	13	6.88	4.89
CCCCOC(=O)N1CCN(C(=O)[C@H](CCC(=O)O)NC(=O)c2cc(N3CCOCC3)cc(-c3ccccc3)n2)CC1	11	8.48	5.14
CCCCOC(=O)N1CCN(C(=O)[C@H](CCC(=O)O)NC(=O)c2cc(O)cc(-c3ccccc3)n2)CC1	9.7	7.51	5.06
CCCCOC(=O)N1CCN(C(=O)[C@H](CCC(=O)O)NC(=O)c2cc(OC3CCN(C(=O)COC)CC3)cc(-c3ccccc3)n2)CC1	0.78	8.62	6.28
CCCCCOC(=O)N1CCN(C(=O)[C@H](CCC(=O)O)NC(=O)c2cc(N3CCC(OC)CC3)cc(-c3ccccc3)n2)CC1	3	7.82	5.41
